Experimental data gathered from unrelated publications.
Protocols differ between the studies behind these lines.
Target: MAP kinase-interacting serine/threonine-protein kinase 2 (MKNK2, Homo sapiens, UniProt Q9HBH9)

| SMILES | observed | action | technique | concentration | measurement | result |
| --- | --- | --- | --- | --- | --- | --- |
| Cc1cnc(NC2CCOCC2)nc1-n1cnc(C(=O)NC(CN)c2cc(F)cc(Cl)c2)c1 (centres unmarked) | enzyme activity | inhibitor | radiometric | 1 µM | remaining activity | 25% |
| COc1cc(Nc2cnc(C#N)c(O[C@H](C)CN(C)C)n2)ncc1-c1cnn(C)c1 | enzyme activity | inhibitor | radiometric | 10 µM | remaining activity | 112% |
| COc1cc(Cl)c(C(=O)N[C@@H](CN[C@H]2CC[C@@H](N)CC2)Cc2ccc(C#N)cc2)cc1-c1ccc(CN[C@H](C)c2ccc(C)cc2)o1 | enzyme activity | inhibitor |  | 1 µM | remaining activity | 102% |
| N#CCCc1ccc2c(c1)-c1[nH]c3ccc([N+](=O)[O-])cc3c1CC(=O)N2 | cell-free assay |  |  | 0.5 µM | remaining signal | 87.7% |
| CC(C)(C)C(=O)c1sc(NC2CCCCC2)nc1N | enzyme activity | inhibitor |  | 10 µM | remaining activity | 96% |
| CC/C(=N\NC(=O)NCc1cccc(O)c1)c1ccc(O)c(C)c1O | enzyme activity | inhibitor |  | 0.1 µM | inhibition | -2.9% |
| CCCOc1ccc(OC)c(F)c1C(=O)c1ccc(C(=O)N[C@@H]2CNC[C@H]2NC(=O)c2ccc3[nH]ncc3c2)cc1 | enzyme activity | inhibitor |  | 10 µM | remaining activity | 67% |
| Cn1nc(C(=O)NCc2ccc(C(=O)O)cc2)cc1-c1ccc2[nH]ccc2c1 | cell-free assay |  | competition with immobilised ligand | 0.1 µM | remaining binding | 96% |
| Nc1nc(Nc2ccc(S(N)(=O)=O)cc2)nn1C(=O)c1c(F)cccc1F | cell-free assay |  |  | 0.5 µM | remaining signal | 95.9% |
| NS(=O)(=O)c1cc(NC(=O)C2(c3ccccc3Cl)CC2)ccc1Oc1cccc(Cl)c1 | cell-free assay |  | competition with immobilised ligand | 1 µM | remaining binding | 100% |
| CS(=O)(=O)Nc1cccc(-c2csc(NC(=O)CSc3nc4nccnc4c(=O)n3CCc3ccccc3)n2)c1 | enzyme activity | inhibitor |  | 10 µM | inhibition | -10% |
| CC(C)(C)c1nc(-c2cccc(NS(=O)(=O)c3c(F)cccc3F)c2F)c(-c2ccnc(N)n2)s1 | enzyme activity | inhibitor | radiometric | 1 µM | remaining activity | 63% |
| CC(=O)C1=C(C)N(c2cccc(C(F)(F)F)c2)C(=O)N[C@@H]1c1ccc(C#N)nc1 | cell-free assay |  | competition with immobilised ligand | 1 µM | remaining binding | 84.8% |
| CCN(CC)CCNC(=O)c1c(C)[nH]c(/C=C2\C(=O)Nc3ccc(F)cc32)c1C | enzyme activity | inhibitor |  | 0.3 µM | inhibition | -18% |
| COc1cc2c(Nc3ccc(Br)cc3F)ncnc2cc1OCC1CCN(C)CC1 | cell-free assay |  |  | 0.5 µM | remaining signal | 86.9% |
| CC(C)(O)[C@H]1CC[C@H](Nc2ccc3ncc(-c4cccc(C(F)(F)F)c4)n3n2)CC1 | enzyme activity | inhibitor |  | 1 µM | remaining activity | 66.5% |

| SMILES | observed | action | technique | concentration | measurement | result |
| --- | --- | --- | --- | --- | --- | --- |
| CNC(=O)c1cc(Oc2ccc(NC(=O)Nc3ccc(Cl)c(C(F)(F)F)c3)cc2)ccn1 | enzyme activity | inhibitor |  | 10 µM | inhibition | 90% |
| O=C1Nc2ccc(Cl)cc2C1=Cc1cc(Cl)c(O)c(Cl)c1 | cell-free assay |  |  | 0.5 µM | remaining signal | 88.7% |
| Cc1ccc(Nc2nccc(N(C)c3ccc4c(C)n(C)nc4c3)n2)cc1S(N)(=O)=O | enzyme activity | inhibitor |  | 10 µM | inhibition | 9% |
| CCC(=O)N[C@H]1CC[C@@H](C(=O)N(C)c2ccc(-c3nc4ccccc4o3)cc2)C1 | cell-free assay |  | competition with immobilised ligand | 1 µM | remaining binding | 100% |
| O=C(Nc1cnn(-c2csc(C(=O)NC3COC3)c2)c1)Nc1ccccc1Cl | enzyme activity | inhibitor |  | 5 µM | remaining activity | 99.3% |
| COc1cc(-c2cn(C3CCc4ccccc4N(CC(F)(F)F)C3=O)nn2)ccc1-n1ccc(C)n1 (centres unmarked) | cell-free assay |  | competition with immobilised ligand | 1 µM | remaining binding | 66% |
| Nc1ncnc2occ(-c3ccc(NC(=O)Nc4cc(C(F)(F)F)ccc4F)cc3)c12 | cell-free assay | inhibitor |  | 20 µM | remaining signal | 0% |
| Cc1ccc(C(=O)Nc2ccc(CN3CCN(C)CC3)c(C(F)(F)F)c2)cc1C#Cc1cnc2cccnn12 | enzyme activity | inhibitor |  | 23.5 nM | remaining activity | 33% |
| CN1CC(Oc2cnc(C#N)cc2-c2ccn3nc(NC(=O)C4CC4)cc3c2)C1 | enzyme activity | inhibitor |  | 1 µM | inhibition | 5% |
| FC(F)c1nc2ccccc2n1-c1nc(N2CCOCC2)nc(N2CCOCC2)n1 | enzyme activity | inhibitor |  | 10 µM | remaining activity | 101% |
| CC(=O)N1CCC(c2ccc(C(=O)NC3=NCCN3)cc2C(F)(F)F)CC1 | cell-free assay |  | competition with immobilised ligand | 1 µM | remaining binding | 100% |
| FC(F)(F)Oc1cccc(-c2cnc3ccc(-c4ccncc4)nn23)c1 | enzyme activity | inhibitor | radiometric | 1 µM | activity vs control | 66% |
| O=C(N[C@H]1CCCCC/C=C\C2C[C@@]2(C(=O)O)NC(=O)[C@@H]2C[C@@H](Oc3ccncc3)CN2C1=O)OC1CCCC1 (some centres unmarked) | binding |  | competition with immobilised ligand | 1 µM | remaining binding | 75% |
| Cc1ccc(NC(=O)c2ccc(C)c(C(F)(F)F)c2)cc1C#Cc1nn(C2CCC(O)CC2)c2ncnc(N)c12 (centres unmarked) | cell-free assay |  |  | 10 µM | remaining signal | 96% |
| CC(C)(O)c1cncc(-c2nc3ccc(F)cc3n2C2CC2)c1 | cell-free assay |  | competition with immobilised ligand | 1 µM | remaining binding | 100% |
| Oc1cccc(-c2nc(N3CCOCC3)c3oc4ncccc4c3n2)c1 | enzyme activity | inhibitor |  | 10 µM | remaining activity | 90% |
